Results on eleven molecules are retold here after ChEMBL document CHEMBL1154807, “Synthesis and antibacterial activity of novel 3-O-carbamoyl derivatives of clarithromycin and 11,12-cyclic carbonate azithromycin” (2010).

Assay type in all cases: functional
One test concerns Staphylococcus aureus. In words: Antibacterial activity against erythromycin-susceptible Staphylococcus aureus ATCC 25923 by standard dilution assay.
The test system of another test is Streptococcus pyogenes. Kind of test: Antibacterial activity against erythromycin-susceptible Streptococcus pyogenes by standard dilution assay.
In test [1] the test system is Streptococcus pneumoniae. In words: Antibacterial activity against erythromycin-susceptible Streptococcus pneumoniae ATCC 49619 by standard dilution assay. In short, it runs like this:
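MIC read-out, determined against a panel of six Gram-positive strains: three erythromycin-susceptible and three erythromycin-resistant S. pneumoniae (erm, mef, or erm plus mef). Clarithromycin and azithromycin were run alongside as reference macrolides.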

In test [2] the test system is Streptococcus pneumoniae. In words: Antibacterial activity against erythromycin-resistant Streptococcus pneumoniae B1 by standard dilution assay. The procedure, abridged: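 Readout is minimal inhibitory concentration (MIC). Erythromycin resistance in this strain is erm-encoded. It was tested within a six-strain Gram-positive panel alongside clarithromycin and azithromycin references.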

The test system of test [3] is Streptococcus pneumoniae. Kind of test: Antibacterial activity against erythromycin-resistant Streptococcus pneumoniae A22072 by standard dilution assay. In short, it runs like this: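 Readout is minimal inhibitory concentration (MIC). The strain carries mef-encoded erythromycin resistance. It was tested within a six-strain Gram-positive panel alongside clarithromycin and azithromycin references.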

Test [4] relates to Streptococcus pneumoniae. In words: Antibacterial activity against erythromycin-resistant Streptococcus pneumoniae AB11 by standard dilution assay. In short, it runs like this:
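Readout is minimal inhibitory concentration (MIC). The strain carries both erm- and mef-encoded erythromycin resistance. It was tested within a six-strain Gram-positive panel alongside clarithromycin and azithromycin references.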

≈ marks a conversion by molar mass, not a printed value.

The term MIC denotes the smallest concentration in the dilution series that meets the test's criterion for growth inhibition. Read a high MIC as weaker potency. Consider `CC[C@H]1OC(=O)[C@H](C)[C@@H](OC(=O)NCCc2ccccc2Cl)[C@H](C)[C@@H](O[C@@H]2O[C@H](C)C[C@H](N(C)C)[C@H]2O)[C@](C)(O)C[C@@H](C)CN(C)[C@H](C)[C@H]2OC(=O)O[C@@]21C`, for which the MIC is 32 µg/mL (≈ 40.1 µM) in the test with Staphylococcus aureus; 8 µg/mL (≈ 10 µM) in the test on Streptococcus pyogenes; 4 µg/mL (≈ 5.01 µM) with Streptococcus pneumoniae [1]; 32 µg/mL (≈ 40.1 µM) in the test with Streptococcus pneumoniae [2]; 16 µg/mL (≈ 20 µM) against Streptococcus pneumoniae [3]; 8 µg/mL (≈ 10 µM) with Streptococcus pneumoniae [4].
In the case of `CC[C@H]1OC(=O)[C@H](C)[C@@H](OC(=O)NCc2ccccc2)[C@H](C)[C@@H](O[C@@H]2O[C@H](C)C[C@H](N(C)C)[C@H]2O)[C@](C)(O)C[C@@H](C)CN(C)[C@H](C)[C@H]2OC(=O)O[C@@]21C`, the minimum inhibitory concentration (MIC) with Staphylococcus aureus amounted to 64 µg/mL (≈ 85.3 µM); in the test on Streptococcus pyogenes it was 32 µg/mL (≈ 42.7 µM); with Streptococcus pneumoniae [1], 16 µg/mL (≈ 21.3 µM); with Streptococcus pneumoniae [2] it was 64 µg/mL (≈ 85.3 µM); with Streptococcus pneumoniae [3] it was 128 µg/mL (≈ 171 µM); in the test on Streptococcus pneumoniae [4], 64 µg/mL (≈ 85.3 µM).
For the molecule `CC[C@H]1OC(=O)[C@H](C)[C@@H](OC(=O)NCCc2ccccc2)[C@H](C)[C@@H](O[C@@H]2O[C@H](C)C[C@H](N(C)C)[C@H]2O)[C@](C)(O)C[C@@H](C)CN(C)[C@H](C)[C@H]2OC(=O)O[C@@]21C`, the MIC amounted to 64 µg/mL (≈ 83.8 µM) with Staphylococcus aureus; 8 µg/mL (≈ 10.5 µM) against Streptococcus pyogenes; 4 µg/mL (≈ 5.24 µM) in the test with Streptococcus pneumoniae [1]; 64 µg/mL (≈ 83.8 µM) against Streptococcus pneumoniae [2]; 64 µg/mL (≈ 83.8 µM) against Streptococcus pneumoniae [3]; 32 µg/mL (≈ 41.9 µM) with Streptococcus pneumoniae [4].
On to `CCCCNC(=O)O[C@H]1[C@H](C)[C@@H](O[C@@H]2O[C@H](C)C[C@H](N(C)C)[C@H]2O)[C@](C)(O)C[C@@H](C)CN(C)[C@H](C)[C@H]2OC(=O)O[C@]2(C)[C@@H](CC)OC(=O)[C@@H]1C`, for which the MIC in the test on Staphylococcus aureus was found to be 64 µg/mL (≈ 89.4 µM); against Streptococcus pyogenes it was 8 µg/mL (≈ 11.2 µM); with Streptococcus pneumoniae [1], 8 µg/mL (≈ 11.2 µM); in the test with Streptococcus pneumoniae [2] it was 64 µg/mL (≈ 89.4 µM); in the test on Streptococcus pneumoniae [3], 128 µg/mL (≈ 179 µM); with Streptococcus pneumoniae [4], 32 µg/mL (≈ 44.7 µM).
For the molecule `CCCCCNC(=O)O[C@H]1[C@H](C)[C@@H](O[C@@H]2O[C@H](C)C[C@H](N(C)C)[C@H]2O)[C@](C)(O)C[C@@H](C)CN(C)[C@H](C)[C@H]2OC(=O)O[C@]2(C)[C@@H](CC)OC(=O)[C@@H]1C`, the MIC was found to be 64 µg/mL (≈ 87.7 µM) in the test on Staphylococcus aureus; 16 µg/mL (≈ 21.9 µM) in the test with Streptococcus pyogenes; 4 µg/mL (≈ 5.48 µM) in the test on Streptococcus pneumoniae [1]; 32 µg/mL (≈ 43.8 µM) with Streptococcus pneumoniae [2]; 64 µg/mL (≈ 87.7 µM) against Streptococcus pneumoniae [3]; 32 µg/mL (≈ 43.8 µM) against Streptococcus pneumoniae [4].
In the case of `CC[C@H]1OC(=O)[C@H](C)[C@@H](O)[C@H](C)[C@@H](O[C@@H]2O[C@H](C)C[C@H](N(C)C)[C@H]2OC(C)=O)[C@](C)(O)C[C@@H](C)CN(C)[C@H](C)[C@@H](O)[C@]1(C)O`, the MIC against Staphylococcus aureus came out at 128 µg/mL (≈ 202 µM); in the test with Streptococcus pyogenes, 128 µg/mL (≈ 202 µM); against Streptococcus pneumoniae [1] it was 128 µg/mL (≈ 202 µM); with Streptococcus pneumoniae [2] it was 128 µg/mL (≈ 202 µM); in the test on Streptococcus pneumoniae [3] it was 128 µg/mL (≈ 202 µM); against Streptococcus pneumoniae [4], 256 µg/mL (≈ 405 µM).
Consider `CC[C@H]1OC(=O)[C@H](C)[C@@H](O)[C@H](C)[C@@H](O[C@@H]2O[C@H](C)C[C@H](N(C)C)[C@H]2OC(C)=O)[C@@](C)(OC)C[C@@H](C)C(=O)[C@H](C)[C@@H](O)[C@]1(C)O`, for which the MIC with Staphylococcus aureus amounted to 128 µg/mL (≈ 203 µM); with Streptococcus pyogenes, 128 µg/mL (≈ 203 µM); with Streptococcus pneumoniae [1] it was 128 µg/mL (≈ 203 µM); with Streptococcus pneumoniae [2], 128 µg/mL (≈ 203 µM); against Streptococcus pneumoniae [3], 128 µg/mL (≈ 203 µM); against Streptococcus pneumoniae [4] it was 256 µg/mL (≈ 405 µM).
`CC[C@H]1OC(=O)[C@H](C)[C@@H](OC(=O)NCc2ccc(OC)cc2)[C@H](C)[C@@H](O[C@@H]2O[C@H](C)C[C@H](N(C)C)[C@H]2O)[C@](C)(O)C[C@@H](C)CN(C)[C@H](C)[C@H]2OC(=O)O[C@@]21C`: the MIC is 128 µg/mL (≈ 164 µM) with Staphylococcus aureus; 16 µg/mL (≈ 20.5 µM) against Streptococcus pyogenes; 8 µg/mL (≈ 10.3 µM) with Streptococcus pneumoniae [1]; 64 µg/mL (≈ 82.1 µM) with Streptococcus pneumoniae [2]; 128 µg/mL (≈ 164 µM) against Streptococcus pneumoniae [3]; 64 µg/mL (≈ 82.1 µM) against Streptococcus pneumoniae [4].
With `CC[C@H]1OC(=O)[C@H](C)[C@@H](OC(=O)NCc2ccc(F)cc2)[C@H](C)[C@@H](O[C@@H]2O[C@H](C)C[C@H](N(C)C)[C@H]2O)[C@](C)(O)C[C@@H](C)CN(C)[C@H](C)[C@H]2OC(=O)O[C@@]21C`, the MIC turned out to be 64 µg/mL (≈ 83.3 µM) against Staphylococcus aureus; 16 µg/mL (≈ 20.8 µM) in the test on Streptococcus pyogenes; 4 µg/mL (≈ 5.21 µM) in the test with Streptococcus pneumoniae [1]; 64 µg/mL (≈ 83.3 µM) in the test on Streptococcus pneumoniae [2]; 32 µg/mL (≈ 41.7 µM) against Streptococcus pneumoniae [3]; 64 µg/mL (≈ 83.3 µM) against Streptococcus pneumoniae [4].
In the case of `CC[C@H]1OC(=O)[C@H](C)[C@@H](O[C@H]2C[C@@](C)(OC)[C@@H](O)[C@H](C)O2)[C@H](C)[C@@H](O[C@@H]2O[C@H](C)C[C@H](N(C)C)[C@H]2O)[C@](C)(O)C[C@@H](C)CN(C)[C@H](C)[C@@H](O)[C@]1(C)O` [AZITHROMYCIN], the MIC with Staphylococcus aureus stood at 0.25 µg/mL (≈ 0.334 µM); in the test on Streptococcus pyogenes it was 0.12 µg/mL (≈ 0.16 µM); against Streptococcus pneumoniae [1] it was 0.03 µg/mL (≈ 0.0401 µM); in the test with Streptococcus pneumoniae [2] it was 128 µg/mL (≈ 171 µM); in the test on Streptococcus pneumoniae [3], 4 µg/mL (≈ 5.34 µM); in the test with Streptococcus pneumoniae [4] it was 256 µg/mL (≈ 342 µM).
For `CC[C@H]1OC(=O)[C@H](C)[C@@H](O[C@H]2C[C@@](C)(OC)[C@@H](O)[C@H](C)O2)[C@H](C)[C@@H](O[C@@H]2O[C@H](C)C[C@H](N(C)C)[C@H]2O)[C@](C)(OC)C[C@@H](C)C(=O)[C@H](C)[C@@H](O)[C@]1(C)O` [CLARITHROMYCIN], the MIC against Staphylococcus aureus was found to be 0.12 µg/mL (≈ 0.16 µM); in the test with Streptococcus pyogenes it was 0.12 µg/mL (≈ 0.16 µM); in the test on Streptococcus pneumoniae [1], 0.03 µg/mL (≈ 0.0401 µM); against Streptococcus pneumoniae [2], 64 µg/mL (≈ 85.6 µM); against Streptococcus pneumoniae [3] it was 4 µg/mL (≈ 5.35 µM); with Streptococcus pneumoniae [4], 128 µg/mL (≈ 171 µM).
